Laboratory results as given in ChEMBL document CHEMBL5370602, “Structure-Based Design of a Lead Compound Derived from Natural Schweinfurthins with Antitumor Properties That Target Oxysterol-Binding Protein” (J Med Chem, 2023).
Calls of active or inactive are those of the source. The calls are words filed in the database; no cut-off is given here.

How the values were obtained:
A549 = assay: Antiproliferative activity against human A549 cells assessed as inhibition of cell proliferation incubated for 72 hrs by CellTiter-Glo luminescent assay; format: functional, cell-based; details: A549, 72 h
How it was run: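 A549 in RPMI 1640 and U-87MG in DMEM, each with 10% FCS and 1% glutamine, at 37 °C and 5% CO₂. Cells seeded at 3000/well, dosed the next day, treated 72 h. Viability read by CellTiter-Glo luminescence with DMSO-treated cells set to 100%. IC50 taken from survival curves over three independent experiments.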

[1] = molecular target: T1, Oxysterol-binding protein 1 (Homo sapiens) (UniProt P22059); assay: Inhibition of human OSBP in human hTERT-RPE1 cells co-transfected with GFP-P4MSidM and TagBFP-betaGalT1 assessed as increase in PI4P at TGN by measuring GFP-P4M fluorescence and measured after 50 mins by immunofluorescence analysis; format: cell-based
T1 sequence (whole entry): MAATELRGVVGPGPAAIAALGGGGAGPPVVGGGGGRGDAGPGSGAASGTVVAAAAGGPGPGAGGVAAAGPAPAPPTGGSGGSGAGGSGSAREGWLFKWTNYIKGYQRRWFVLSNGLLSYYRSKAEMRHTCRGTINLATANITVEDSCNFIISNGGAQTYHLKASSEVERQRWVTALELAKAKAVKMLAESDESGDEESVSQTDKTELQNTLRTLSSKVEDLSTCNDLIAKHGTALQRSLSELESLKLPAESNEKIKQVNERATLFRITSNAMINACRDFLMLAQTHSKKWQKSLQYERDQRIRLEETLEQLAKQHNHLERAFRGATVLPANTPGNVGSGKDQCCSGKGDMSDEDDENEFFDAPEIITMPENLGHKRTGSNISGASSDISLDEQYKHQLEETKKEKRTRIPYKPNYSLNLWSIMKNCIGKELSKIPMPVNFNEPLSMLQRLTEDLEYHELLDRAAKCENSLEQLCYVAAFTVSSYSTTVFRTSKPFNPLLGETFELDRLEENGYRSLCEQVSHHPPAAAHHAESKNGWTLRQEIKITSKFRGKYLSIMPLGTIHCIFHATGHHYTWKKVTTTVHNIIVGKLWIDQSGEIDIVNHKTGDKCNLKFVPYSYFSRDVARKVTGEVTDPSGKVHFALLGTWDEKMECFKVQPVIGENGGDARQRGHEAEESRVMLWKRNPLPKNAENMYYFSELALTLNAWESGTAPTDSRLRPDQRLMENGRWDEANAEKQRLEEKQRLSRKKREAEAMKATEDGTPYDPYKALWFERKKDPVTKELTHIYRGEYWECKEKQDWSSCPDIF
How it was run: (§1)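 hTERT-RPE-1 cells electroporated with GFP-P4M^SidM (PI4P probe) and TagBFP-βGalT1, plated 18-24 h. Timelapse confocal imaging at 37 °C after compound addition, with P4M-GFP intensity at the TGN tracked over time and compared before and 50 min after addition. Mean of 4 to 6 independent experiments ± SEM.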

[2] = molecular target: T1, Oxysterol-binding protein 1 (Homo sapiens); assay: Inhibition of human OSBP in human hTERT-RPE1 cells co-transfected with GFP-P4MSidM and TagBFP-betaGalT1 assessed as half life for inhibition of PI4P transfer by OBSP by immunofluorescence analysis; format: cell-based; how it was run: as §1
[3] = molecular target: T1, Oxysterol-binding protein 1 (Homo sapiens); assay: Inhibition of human OSBP in human hTERT-RPE1 cells assessed as increase in OSBP recruitment at TGN and measured after 10 mins by confocal microscopy; format: cell-based
mTORC2 (Homo sapiens) = mTORC2 (Homo sapiens) (UniProt P42345+Q6R327+Q9BVC4+Q9BPZ7); assay: Inhibition of mTORC2 signalling in human U-87 MG cells assessed as decrease in AKT phosphorylation at S473 residue at 0.05 to 1 uM incubated for 48 hrs by Western blot analysis; format: cell-based
How it was run: (§2)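 U-87 MG cells cultured two days, then exposed 48 h to increasing doses. Lysed in RIPA with protease inhibitors; 5 µg protein run on 4-20% SDS gels and transferred to PVDF. Probed for phospho/total AKT, S6, S6K, P62 and LC3, detected by ECL. Band intensities normalized to β-actin.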

U-87 MG = assay: Induction of autophagy in human U-87 MG cells assessed as decrease in P62 expression at 0.05 to 1 uM incubated for 48 hrs by Western blot analysis; format: functional, cell-based; details: U-87MG ATCC; how it was run: as §2
[4] = Metabolic stability in mouse liver microsomes assessed as compound remaining at 2.5 uM and measured after 45 mins in presence of NADPH by LC-MS/MS analysis; format: ADME, Microsome; details: read-out: Stability
[5] = Metabolic stability in mouse liver microsomes assessed as compound remaining at 2.5 uM and measured after 45 mins in absence of NADPH by LC-MS/MS analysis; format: ADME, Microsome; details: read-out: Stability
[6] = Prodrug conversion in Swiss mouse plasma assessed as half life of (2R,4aR,9aR)-7-((E)-2-(5-hydroxy-2,2-dimethylchroman-7-yl)vinyl)-1,1,4a-trimethyl-2,3,4,4a,9,9a-hexahydro-1H-xanthene-2,5-diol metabolite at 20 mg/kg, IP and measured upto 6 hrs by LC-MS/MS analysis; format: ADME, organism-based; details: in vivo
How it was run: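 Male Swiss mice (5-6 weeks, 3 per dose) given a single i.p. dose of prodrug, 2.5 mg/mL in 15% hydroxypropyl-β-cyclodextrin in 65 mM phosphate pH 7.4. Retro-orbital blood taken at 5, 15, 30 min and 1, 3, 6 h; plasma acetonitrile-precipitated. Parent and metabolite quantified by LC-MS/MS with a 1-2,000 ng/mL calibration.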

[7] = Toxicity in immunodeficient nude mouse model xenografted with high alert medicated patient derived human GBM1 cells assessed as body weight change at 50 mg/kg,ip QD for 17 days; format: organism-based; details: in vivo, 408 h, time 17 day
How it was run: (§3)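 Female athymic nude mice bearing subcutaneous GBM1-HAM PDX fragments (20 mm³); treatment began day 11 post-implant at tumour volumes 75-196 mm³, 10 per group. Compound i.p. daily in cyclodextrin vehicle (17 days alone, 27 days in combination); temozolomide 42 mg/kg p.o. daily for 5 days in PBS/glucose/Tween 80. Calliper volumes three times weekly; body weight and clinical signs monitored.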

[8] = Toxicity in immunodeficient nude mouse model xenografted with high alert medicated patient derived human GBM1 cells assessed as body weight change at 50 mg/kg,ip QD for 27 days cotreatment with Temozolomide at 42 mg/kg,po QD for 5 days; format: organism-based; details: in vivo, 648 h, time 27 day; how it was run: as §3
[9] = Toxicity in immunodeficient nude mouse model xenografted with high alert medicated patient derived human GBM1 cells assessed as body weight change at 20 mg/kg,ip QD for 27 days cotreatment with Temozolomide at 42 mg/kg,po QD for 5 days; format: organism-based; details: in vivo, 648 h, time 27 day; how it was run: as §3
[10] = Antitumor activity in high alert medicated patient derived human GBM1 cells xenografted in immunodeficient nude mouse model assessed as change in tumor volume at 50 mg/kg,ip QD and measured after 11 days relative to control; format: functional; details: time 11 day; how it was run: as §3
[11] = Antitumor activity in high alert medicated patient derived human GBM1 cells xenografted in immunodeficient nude mouse model assessed as tumor growth inhibition at 20 mg/kg,ip QD cotreatment with Temozolomide at 42 mg/kg,po QD and measured after 11 days; format: functional; details: GBM1, 264 h; how it was run: as §3

IC50 (A549): 0.733 µM
inhibition [1]: Active
T1/2 [2]: 25 min
inhibition [3]: Active
inhibition (mTORC2 (Homo sapiens)): Dose-Dependent Effect
remaining at 0.75 h, 2.5 µM [4]: 5.3%
remaining at 0.75 h, 2.5 µM [5]: 16%
t1/2 [6]: 120 min
Compound: CC1(C)CCc2c(O)cc(/C=C/c3cc(O)c4c(c3)C[C@@H]3C(C)(C)[C@H](OC=O)CC[C@@]3(C)O4)cc2O1
Activity (U-87 MG): Dose-Dependent Effect
Activity [7]: Non-Toxic
Activity [8]: Non-Toxic
Activity [9]: Non-Toxic
Activity [10]: 625.61%
TGDI at 20 mg/kg [11]: 1.75
